Reference: ChEMBL document CHEMBL3769315 (J Med Chem, 2016)
Values after ≈ are worked out from the molar mass of the structure shown.

Key:
[1] = tested on: Tacaribe virus; assay: microbe, parasite or virus in culture; settings: Mammarenavirus tacaribeense
[2] = Cytotoxicity against human Huh7.5.1 cells assessed as ATP level by luminescence analysis; settings: huh-7
[3] = tested on: Poliovirus 3; assay: microbe, parasite or virus in culture; settings: Enterovirus C
[4] = tested on: Rift Valley fever virus; assay: microbe, parasite or virus in culture
[5] = tested on: SARS-CoV; assay: microbe, parasite or virus in culture; settings: Severe acute respiratory syndrome-related coronavirus
[6] = tested on: Hepatitis B virus; assay: microbe, parasite or virus in culture
[7] = tested on: Dengue virus; assay: microbe, parasite or virus in culture
[8] = tested on: Vaccinia virus; assay: microbe, parasite or virus in culture; settings: Orthopoxvirus vaccinia
[9] = tested on: Hepatitis C virus; assay: microbe, parasite or virus in culture
[10] = Solubility of compound in phosphate buffer at pH 7.4
[11] = tested on: Human betaherpesvirus 5; assay: microbe, parasite or virus in culture
[12] = tested on: Influenza A virus; assay: microbe, parasite or virus in culture; settings: H1N1
[13] = target: histamine H1 receptor (Homo sapiens, UniProt P35367); assay: in vitro; settings: PathHunter cells
[14] = tested on: HepG2; assay: Cytotoxicity against human HepG2 cells assessed as ATP level by luminescence analysis
[15] = tested on: Respiratory syncytial virus; assay: microbe, parasite or virus in culture; settings: human respiratory syncytial virus
[16] = tested on: Hepatitis C virus; assay: microbe, parasite or virus in culture; format: functional, Hepacivirus hominis; settings: Huh-7, 48 h
[17] = tested on: Human alphaherpesvirus 1; assay: microbe, parasite or virus in culture
[18] = tested on: Venezuelan equine encephalitis virus; assay: microbe, parasite or virus in culture
[19] = tested on: Hepatitis C virus; assay: Antiviral activity against HCV genotype 1a pseudoparticle infected in human Huh7.5.1 cells assessed as inhibition of virus entry at 10 uM after 4 hrs by luciferase reporter gene assay; format: functional, Hepacivirus hominis; settings: subtype 1a, Huh-7, 4 h
[20] = tested on: Hepatitis C virus; assay: Antiviral activity against HCV genotype 2a assessed as inhibition of RNA replication at 10 uM by cell-based replicon assay; format: functional, Hepacivirus hominis
How it was run: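 GT 2a subgenomic replicon cells were plated at 10^4/well and incubated overnight. They were then treated with compound (10 μM, or 3.2 or 1 μM for some compounds) for 48 h. Luciferase activity was read and expressed as % of DMSO.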

[21] = AUCinfinity in CD-1 mouse plasma at 50 mg/kg, ip after 24 hrs by UPLC-MS/MS analysis; format: ADME, organism-based; set-up: dose 50 mg/kg, route intraperitoneal, time infinity
[22] = tested on: Hepatitis C virus; assay: microbe, parasite or virus in culture; format: functional, organism-based, Hepacivirus hominis; settings: JFH-1, Huh-7.5.1, 48 h
[23] = tested on: Vesicular stomatitis virus; assay: Antiviral activity against Vesicular stomatitis virus G pseudoparticle infected in human Huh7.5.1 cells at 10 uM after 4 hrs by luciferase reporter gene assay; format: functional; settings: Huh-7, 4 h
[24] = Cmax in CD-1 mouse liver at 50 mg/kg, ip after 24 hrs by UPLC-MS/MS analysis; format: ADME, organism-based; set-up: dose 50 mg/kg, route intraperitoneal
[25] = tested on: Murine leukemia virus; assay: Antiviral activity against Murine leukemia virus pseudoparticle infected in human Huh7.5.1 cells at 10 uM after 4 hrs by luciferase reporter gene assay; format: functional; settings: Huh-7, 4 h
[26] = tested on: Hepatocyte; settings: human, hepatocytes
[27] = AUClast in CD-1 mouse liver at 50 mg/kg, ip after 24 hrs by UPLC-MS/MS analysis; format: ADME, organism-based; set-up: dose 50 mg/kg, time < 24 hr, route intraperitoneal
[28] = tested on: Hepatitis C virus; assay: Antiviral activity against HCV genotype 1b pseudoparticle infected in human Huh7.5.1 cells assessed as inhibition of virus entry at 10 uM after 4 hrs by luciferase reporter gene assay; format: functional, Hepacivirus hominis; settings: Huh-7, 4 h
[29] = tested on: Vesicular stomatitis virus; assay: Antiviral activity against Vesicular stomatitis virus G pseudoparticle infected in human Huh7.5.1 cells at 3.2 uM after 4 hrs by luciferase reporter gene assay; format: functional; settings: Huh-7, 4 h
How it was run: (§1)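 Huh7.5.1 cells seeded at 10^4 cells/well, cultured overnight, then infected for 4 h with pseudoparticles (HCVpp GT 1a or 1b, MLVpp, VSV-Gpp) while compound was present. Cells were washed and cultured 48 h, then a luciferase read-out was taken. Values are expressed as % of DMSO control. Cyclosporin A 10 μM and bafilomycin A1 10 nM were run in parallel.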

[30] = tested on: Hepatitis C virus; assay: Antiviral activity against single rounded infectious HCV infected in human Huh7.5.1 cells assessed as viral level at 3.2 uM after 48 hrs by luciferase reporter gene assay; format: functional, Hepacivirus hominis; settings: Huh-7, 48 h
How it was run: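 Huh7.5.1 cells (10^4 cells/well, overnight) were infected with single-round infectious HCV (HCVsc) in the presence of compound. Viral level was measured by luciferase after 48 h and expressed as % of DMSO control. The assay reports inhibition of early stages before assembly.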

[31] = tested on: Murine leukemia virus; assay: Antiviral activity against Murine leukemia virus pseudoparticle infected in human Huh7.5.1 cells at 3.2 uM after 4 hrs by luciferase reporter gene assay; format: functional; settings: Huh-7, 4 h
How it was run: as §1

[32] = tested on: Hepatitis C virus; assay: Antiviral activity against HCV genotype 1a pseudoparticle infected in human Huh7.5.1 cells assessed as inhibition of virus entry at 3.2 uM after 4 hrs by luciferase reporter gene assay; format: functional, Hepacivirus hominis; settings: subtype 1a, Huh-7, 4 h
How it was run: as §1

[33] = tested on: Liver microsome; assay: Metabolic stability in human liver microsomes assessed as half life by LC-MS/MS analysis in presence of NADPH
[34] = in vitro; settings: human, Huh7.5.1 cells and HepG2 cells
[35] = tested on: Liver microsome; assay: Metabolic stability in rat liver microsomes assessed as half life by LC-MS/MS analysis in presence of NADPH
[36] = tested on: Hepatitis C virus; assay: Antiviral activity against HCV genotype 1b pseudoparticle infected in human Huh7.5.1 cells assessed as inhibition of virus entry at 3.2 uM after 4 hrs by luciferase reporter gene assay; format: functional, Hepacivirus hominis; settings: Huh-7, 4 h
How it was run: as §1

[37] = tested on: Hepatitis C virus; assay: Antiviral activity against HCV genotype 2a assessed as inhibition of RNA replication at 3.2 uM by cell-based replicon assay; format: functional, Hepacivirus hominis
How it was run: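 GT 2a subgenomic HCV replicon cells were seeded at 10^4 cells/well and incubated overnight. They were then exposed to compound for 48 h, and replication was read by luciferase activity. Results are given as % of DMSO control.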

[38] = Metabolic stability in mouse liver microsomes assessed as half life by LC-MS/MS analysis in presence of NADPH
[39] = tested on: Liver; assay: (§2) Half life of compound in CD-1 mouse liver at 10 mg/kg, ip by UPLC-MS/MS analysis; format: ADME, organism-based; settings: mouse, in vivo
How it was run: (§3)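 Male CD-1 mice (~35 g) got a single i.p. dose of 10 mg/kg, prepared fresh at 2 mg/mL in 10% PEG300 / 90% of 30% HP-β-CD in water. Drug was measured by UPLC-MS/MS. Parameters came from noncompartmental analysis, with AUC by the linear trapezoidal method and liver/plasma ratios taken.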

[40] = tested on: Mus musculus; assay: Hepatotoxicity in CD-1 mouse serum assessed as ALT level at 10 mg/kg, ip by UPLC-MS/MS analysis; format: toxicity, organism-based; settings: in vivo
How it was run: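 ALT was measured in serum from the mouse PK study: male CD-1 mice, single 10 mg/kg i.p. dose in 10% PEG300 / 90% of 30% HP-β-CD, samples from 0.083 to 24 h. A vehicle-only dosing group served as control. Individual mice were plotted, with mean ± SEM.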

[41] = as §2; format: ADME, organism-based; settings: CD-1, mouse, liver
How it was run: as §3

[42] = Cmax in CD-1 mouse liver at 10 mg/kg, ip after 24 hrs by UPLC-MS/MS analysis; format: ADME, organism-based; set-up: dose 10 mg/kg, route intraperitoneal
How it was run: as §3

[43] = Selectivity index, ratio of CC50 for human Huh7.5.1 cells infected with HCV JFH-1 virus to EC50 for HCV JFH-1 virus

histamine H1 receptor, sequence (P35367 whole entry): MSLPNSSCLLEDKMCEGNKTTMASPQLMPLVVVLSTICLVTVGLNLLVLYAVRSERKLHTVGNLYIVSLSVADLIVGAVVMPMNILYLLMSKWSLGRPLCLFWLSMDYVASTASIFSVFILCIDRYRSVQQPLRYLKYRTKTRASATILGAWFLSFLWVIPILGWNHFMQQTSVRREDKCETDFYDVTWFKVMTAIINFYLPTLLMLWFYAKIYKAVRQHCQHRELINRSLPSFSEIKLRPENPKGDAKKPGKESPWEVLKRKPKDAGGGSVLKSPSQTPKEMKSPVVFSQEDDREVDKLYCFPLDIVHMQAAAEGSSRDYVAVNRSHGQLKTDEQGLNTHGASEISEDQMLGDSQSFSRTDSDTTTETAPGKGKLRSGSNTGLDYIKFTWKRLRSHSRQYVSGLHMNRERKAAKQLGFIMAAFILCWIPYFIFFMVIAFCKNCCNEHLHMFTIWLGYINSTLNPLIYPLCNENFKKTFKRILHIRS

| Structure (SMILES) | CC50 [2] | solubility kinetic [10] | inhibition at 2 h, 0.01 µM [13] | CC50 [14] | inhibition at 10 µM [16] | inhibition at 10 µM [19] | inhibition at 10 µM [20] | EC50 [22] | inhibition at 10 µM [23] | inhibition at 10 µM [25] | CC50 [26] | inhibition at 10 µM [28] | inhibition at 3.2 µM [29] | inhibition at 3.2 µM [30] | inhibition at 3.2 µM [31] | inhibition at 3.2 µM [32] | t1/2 [33] | t1/2 [35] | inhibition at 3.2 µM [36] | inhibition at 3.2 µM [37] | other results |
| --- | --- | --- | --- | --- | --- | --- | --- | --- | --- | --- | --- | --- | --- | --- | --- | --- | --- | --- | --- | --- | --- |
| CCN1CCN([C@@H](c2ccccc2)c2ccc(Cl)cc2)CC1 | 40 µM | 12.3 µg/mL (≈ 39.1 µM) | 60.7% | 68.9 µM | 2% | – | – | – | – | – | – | – | – | – | – | – | – | – | – | – | EC50 [1]: ≥ 1 µM; EC50 [3]: ≥ 1 µM; EC50 [4]: ≥ 1 µM; EC50 [5]: ≥ 1 µM; EC50 [6]: ≥ 1 µM; EC50 [7]: ≥ 1 µM; EC50 [8]: ≥ 1 µM; EC50 [9]: ≥ 1 µM; EC50 [11]: ≥ 1 µM; EC50 [12]: ≥ 1 µM; EC50 [15]: ≥ 1 µM; EC50 [17]: ≥ 1 µM; EC50 [18]: ≥ 1 µM |
| CN1CCN([C@@H](c2ccccc2)c2ccc(Cl)cc2)CC1 | 33.4 µM | 29.3 µg/mL (≈ 97.4 µM) | 49.5% | 32.3 µM | 2.1% | 107% | 101% | 0.24 µM | 120% | 103% | > 31.6 µM | 116% | – | – | – | – | – | – | – | – | AUC(0-inf) [21]: 48.9 µM·h; Cmax [24]: 436 µM; AUC(0-t) at 24 h [27]: 1310 µM·h |
| NCCOCCN1CCN(C(c2ccccc2)c2ccc(Cl)cc2)CC1 (racemic) | 8.18 µM | 44.3 µg/mL (≈ 118 µM) | 21.5% | 6.17 µM | 6.9% | – | – | 0.0072 µM | – | – | 8.98 µM | – | 93.1% | 6.9% | 107% | 19.4% | 0.438 h | 0.203 h | 37.2% | 149% | selectivity ratio [34]: < 1.8; t1/2 [38]: 0.417 h |
| CN1CCN(C(c2ccc(Cl)cc2)c2ccc(Cl)cc2)CC1 | – | > 49 µg/mL | 18.5% | – | 12.4% | 76.2% | 112% | – | 119% | 116% | – | 91.9% | – | – | – | – | > 2 h | 0.433 h | – | – | t1/2 [39]: 8.5 h; Activity [40]: 80 U/L; t1/2 [38]: 1.52 h |
| Clc1ccc([C@H](c2ccccc2)N2CCNCC2)cc1 | 9.31 µM | 30.3 µg/mL (≈ 106 µM) | 88.1% | – | – | – | – | 0.032 µM | – | – | 9.01 µM | – | 51.9% | 28.1% | 57.5% | 98.8% | – | – | 66.3% | 61.6% | half-life [41]: 4.7 h; Cmax [42]: 216 µM; selectivity ratio [43]: 333 |
